Several values for one entry are separate records, joined by “and”; a condition that tells them apart may be missing. Identical values can stand only once.
Assays:
Rattus norvegicus [1] = experiment: Hypolipidemic activity was assessed by measuring cholesterol in Sprague-Dawley male rats at 200 mg/kg; type: functional
In short: (§1)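 Male Sprague-Dawley rats (185-g mean bodyweight) on a normal diet were dosed orally for 4 consecutive days at 50 mg/kg or 200 mg/kg. They were fasted 18 h, and blood was drawn from the abdominal aorta 24 h after the last dose. Serum total cholesterol, triglycerides (mg/100 mL) and lipoprotein α-cholesterol (% of total cholesterol) were measured. Groups of 10–40 rats were compared with controls by Student's t test.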

Rattus norvegicus [2] = experiment: Hypolipidemic activity was assessed by measuring alpha-cholesterol in Sprague-Dawley male rats at 200 mg/kg; type: functional; in short: as §1
[3] = Compound was evaluated for the dose that causes […] in Sprague-Dawley male rats; type: ADME, organism-based; details: rat, in vivo
Rattus norvegicus [4] = experiment: Hypolipidemic activity was assessed by measuring triglycerides in Sprague-Dawley male rats at 200 mg/kg; type: functional; in short: as §1
Rattus norvegicus [5] = experiment: Hypolipidemic activity was assessed by measuring cholesterol in Sprague-Dawley male rats at 50 mg/kg; type: functional; in short: as §1
Rattus norvegicus [6] = experiment: Hypolipidemic activity was assessed by measuring alpha-cholesterol in Sprague-Dawley male rats at 50 mg/kg; type: functional; details: dose 50 mg/kg; in short: as §1
[7] = Evaluated for the dose that causes 50 % lethality in Sprague-Dawley male rats; type: ADME, organism-based; details: rat, in vivo
Rattus norvegicus [8] = experiment: Hypolipidemic activity was assessed by measuring triglycerides in Sprague-Dawley male rats at 50 mg/kg; type: functional; in short: as §1
Rattus norvegicus [9] = experiment: Hyperlipidemic activity was assessed by measuring cholesterol in Sprague-Dawley male rats at 12.5 mg/kg; type: functional
In short: (§2)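 Sprague-Dawley rats were fed the hyperlipidemic Nath's diet for 15 days and dosed orally at 50 or 200 mg/kg, or at 6.25, 12.5 and 25 mg/kg on a diet with 0.5% cholesterol and cholic acid. After an 18-h fast they were killed on day 16, 24 h after the last dose. Serum total cholesterol and triglycerides were assayed, and liver weight was expressed per 100 g bodyweight. Groups were compared with Nath's-diet controls by Student's t test.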

Rattus norvegicus [10] = experiment: Hyperlipidemic activity was assessed by measuring cholesterol in Sprague-Dawley male rats at 25 mg/kg; type: functional; in short: as §2
Rattus norvegicus [11] = experiment: Hyperlipidemic activity was assessed by measuring cholesterol in Sprague-Dawley male rats at 6.25 mg/kg; type: functional; in short: as §2
Rattus norvegicus [12] = experiment: Hyperlipidemic activity was assessed by measuring liver weight in Sprague-Dawley male rats at 12.5 mg/kg; type: functional; in short: as §2
Rattus norvegicus [13] = experiment: Hyperlipidemic activity was assessed by measuring liver weight in Sprague-Dawley male rats at 25 mg/kg; type: functional; in short: as §2
Rattus norvegicus [14] = experiment: Hyperlipidemic activity was assessed by measuring liver weight in Sprague-Dawley male rats at 6.25 mg/kg; type: functional; in short: as §2
Rattus norvegicus [15] = experiment: Hypolipidemic activity was assessed by measuring liver weight in Sprague-Dawley male rats at 50 mg/kg; type: functional; details: dose 20 mg/kg; in the assay text read “F 344 rats at 20 mg/kg” for “Sprague-Dawley male rats at 50 mg/kg”
Rattus norvegicus [16] = experiment: Hyperlipidemic activity was assessed by measuring triglycerides in Sprague-Dawley male rats at 12.50 mg/kg; type: functional; details: dose 12.5 mg/kg; in short: as §2
Rattus norvegicus [17] = experiment: Hyperlipidemic activity was assessed by measuring triglycerides in Sprague-Dawley male rats at 25 mg/kg; type: functional; in short: as §2
Rattus norvegicus [18] = experiment: Hyperlipidemic activity was assessed by measuring triglycerides in Sprague-Dawley male rats at 6.25 mg/kg; type: functional; in short: as §2
Rattus norvegicus [19] = experiment: Hypolipidemic activity was assessed by measuring body weight in F 344 rats at 20 mg/kg
Rattus norvegicus [20] = experiment: Hypolipidemic activity was assessed inVariation of the enoyl-CoA oxide (umol/min mg) in F 344 rats at 20 mg/kg.
Rattus norvegicus [21] = experiment: Hyperlipidemic activity was assessed in variation of palmitoyl-CoA oxide (umol/min mg) in F 344 rats at 20 mg/kg.
Rattus norvegicus [22] = experiment: Hypolipidemic activity was assessed in Variation of the liver enzyme catalase was expressed as units per mg of protein in F 344 rats at 20 mg/kg
Rattus norvegicus [23] = experiment: Hypolipidemic activity was assessed in Variation of the carnitine acetyl transferase was expressed as units per mg of protein in F 344 rats at 20 mg/kg

SMILES	Cholesterol (Rattus norvegicus [1])	Alpha-cholesterol (Rattus norvegicus [2])	LD50 [3]	Triglycerides (Rattus norvegicus [4])	Cholesterol (Rattus norvegicus [5])	Alpha-cholesterol (Rattus norvegicus [6])	LD50 [7]	Triglycerides (Rattus norvegicus [8])	also measured
Cc1cccc(Nc2nc(Cl)nc(N(C)C)n2)c1C	80.8 mg 100ml-1	78.6%	< 2000 mg/kg	< 91.4 mg/100 mL	–	–	–	–	–
CN(C)c1nc(Cl)nc(N(C)C)n1	–	–	–	–	84.8 mg 100ml-1	70%	–	–	–
Cc1cccc(Oc2cc(Cl)nc(OCC(=O)O)n2)c1C	–	–	–	–	67.1 mg 100ml-1	74%	1210 mg/kg	91.1 mg/100 mL	–
CN(C)c1cc(Cl)nc(SCC(=O)O)n1	–	–	–	–	–	81.7% and 72.2%	< 2500 mg/kg	–	Cholesterol (Rattus norvegicus [5]; 50 mg/kg): <62.5 mg 100ml-1 and <69.4 mg 100ml-1
Cc1cccc(Nc2cc(Cl)nc(S)n2)c1C	76.3 mg 100ml-1	73.2%	–	95.6 mg/100 mL	–	–	1840 mg/kg	–	–
Cc1cccc(N(C)c2cc(Cl)nc(NCC(=O)O)n2)c1C	–	–	–	–	<68.4 mg 100ml-1	77%	995 mg/kg	< 50 mg/100 mL	–
Cc1cccc(N(C)c2cc(Cl)nc(SCC(=O)O)n2)c1C	–	–	–	–	63.5 mg 100ml-1	78.6%	1010 mg/kg	< 46.9 mg/100 mL	–
Cc1cccc(Nc2nc(Cl)nc(OCC(=O)O)n2)c1C	72 mg 100ml-1	<82.1%	1180 mg/kg	< 65.5 mg/100 mL	–	–	–	–	–
CN(C)c1nc(N)cc(Cl)n1	71.4 mg 100ml-1	<87.4%	< 2500 mg/kg	< 89.9 mg/100 mL	–	–	–	–	–
CSc1nc(Cl)cc(Nc2cccc(C)c2C)n1	–	–	–	–	<54.2 mg 100ml-1	72.3%	1250 mg/kg	106 mg/100 mL	–
Cc1cccc(Nc2cc(Cl)nc(NCC(=O)O)n2)c1C [ARONIXIL]	–	–	–	–	<63.6 mg 100ml-1	76.7%	1020 mg/kg	< 71.6 mg/100 mL	Cholesterol (Rattus norvegicus [9]): 264.2 mg 100ml-1; Cholesterol (Rattus norvegicus [10]): <215.4 mg 100ml-1; Cholesterol (Rattus norvegicus [11]): 257.4 mg 100ml-1; Liver weight (Rattus norvegicus [12]): 5.14 g 100g-1; Liver weight (Rattus norvegicus [13]): 5.31 g 100g-1; Liver weight (Rattus norvegicus [14]): 4.82 g 100g-1; Liver weight (Rattus norvegicus [15]): 4.2 g (100g of body weight)-1; Triglycerides (Rattus norvegicus [16]): 263.8 mg 100ml-1; Triglycerides (Rattus norvegicus [17]): 312.1 mg 100ml-1; Triglycerides (Rattus norvegicus [18]): <205.2 mg 100ml-1; Body weight (Rattus norvegicus [19]): 266 g; Enoyl-CoA hydratase (Rattus norvegicus [20]): 3.7 uM min-1 (mg of protein)-1; Palmitoyl-CoA oxid (Rattus norvegicus [21]): 0.056 µM/min/mg; Liver catalase (Rattus norvegicus [22]): 61 mg of protein; Carnitine acetyl transferase (Rattus norvegicus [23]): 11 U/mg protein
Cc1cccc(Nc2nc(Cl)nc(N(C)CC(=O)O)n2)c1C	76.8 mg 100ml-1	79.8%	1220 mg/kg	< 74.6 mg/100 mL	–	–	–	–	–
